# In ChEMBL document CHEMBL1140733, “Comprehensive study of sansalvamide A derivatives and their structure-activity relationships against drug-resistant colon cancer cell lines” (J Med Chem, 2008):
# Square brackets hold non-standard residues; d marks the D form. Peptide text beside a SMILES is read from it. * marks the point of attachment. dNMeF = CN[C@H](Cc1ccccc1)C(=O)O; Cbz = O=C(OCc1ccccc1)*; Bn = c1ccc(C*)cc1
# Experiments:
# HCT-116 = assay: Cytotoxicity against multidrug-resistant human HCT116 cells at 1 uM by thymidine incorporation assay; type: functional
# How it was run: (§1)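 HCT-116 cells were grown in IMDM and HCT-15 in RPMI 1640, each with L-glutamine, 10% FBS and penicillin-streptomycin, at 3000 cells/well. Compound was applied at 1 µM in 1% DMSO for 72 h total, with 3H-thymidine added for the final 16 h. Percent growth inhibition versus DMSO controls was scintillation-counted, averaging three wells in each of three assays.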
# HCT-15 = assay: Cytotoxicity against multidrug-resistant human HCT15 cells at 1 uM by thymidine incorporation assay; type: functional; how it was run: as §1
SMILES,inhibition at 1 µM (HCT-116),inhibition at 1 µM (HCT-15)
CC(C)C[C@@H]1NC(=O)[C@H](Cc2ccccc2)NC(=O)[C@@H](Cc2ccccc2)NC(=O)[C@H](C(C)C)NC(=O)[C@H](CC(C)C)NC1=O,35%,14%
"CC(C)C[C@@H]1NC(=O)[C@H](Cc2ccccc2)NC(=O)[C@H](CC(C)C)NC(=O)[C@H](C(C)C)NC(=O)[C@H](CCCCN)NC1=O (HELM PEPTIDE1{F.L.K.V.L}$PEPTIDE1,PEPTIDE1,1:R1-5:R2$$$V2.0)",23%,15%
"CC(C)C[C@@H]1NC(=O)[C@H](Cc2ccccc2)NC(=O)[C@@H](Cc2ccccc2)N(C)C(=O)[C@H](C(C)C)NC(=O)[C@H](CCCCN)NC1=O (HELM PEPTIDE1{F.L.K.V.[CN([C@H](Cc1ccccc1)C(=O)[*:2])[*:1]]}$PEPTIDE1,PEPTIDE1,1:R1-5:R2$$$V2.0)",30%,26%
"CC(C)C[C@@H]1NC(=O)[C@H](Cc2ccccc2)NC(=O)[C@H](CC(C)C)NC(=O)[C@@H](Cc2ccccc2)NC(=O)[C@H](CC(C)C)NC1=O (HELM PEPTIDE1{F.L.L.[dF].L}$PEPTIDE1,PEPTIDE1,1:R1-5:R2$$$V2.0)",11%,11%
"CC[C@@H]1NC(=O)[C@H](CC(C)C)NC(=O)[C@H](CC(C)C)NC(=O)[C@H](Cc2ccccc2)NC(=O)[C@@H](CC(C)C)NC1=O (HELM PEPTIDE1{[Abu].[dL].F.L.L}$PEPTIDE1,PEPTIDE1,1:R1-5:R2$$$V2.0)",13%,8%
"CC(C)C[C@@H]1NC(=O)[C@H](Cc2ccccc2)NC(=O)[C@@H](CO)NC(=O)[C@H](C(C)C)NC(=O)[C@H](CC(C)C)NC1=O (HELM PEPTIDE1{F.L.L.V.[dS]}$PEPTIDE1,PEPTIDE1,1:R1-5:R2$$$V2.0)",37%,3%
"CC(C)C[C@@H]1NC(=O)[C@H](Cc2ccccc2)NC(=O)[C@H](CC(C)C)NC(=O)[C@@H](C(C)C)NC(=O)[C@H](CCCCN)NC1=O (HELM PEPTIDE1{F.L.K.[dV].L}$PEPTIDE1,PEPTIDE1,1:R1-5:R2$$$V2.0)",11%,18%
"CC(C)C[C@@H]1NC(=O)CN(C)C(=O)[C@H](Cc2ccccc2)NC(=O)[C@H](C(C)C)NC(=O)[C@@H](C(C)C)NC1=O (HELM PEPTIDE1{F.[Sar].L.[dV].V}$PEPTIDE1,PEPTIDE1,1:R1-5:R2$$$V2.0)",20%,18%
"CC(C)C[C@@H]1NC(=O)[C@H](C)NC(=O)[C@H](CC(C)C)NC(=O)[C@H](CC(C)C)NC(=O)[C@H](Cc2ccccc2)NC1=O (HELM PEPTIDE1{A.L.F.L.L}$PEPTIDE1,PEPTIDE1,1:R1-5:R2$$$V2.0)",23%,40%
"CC(C)C[C@@H]1NC(=O)[C@H](C(C)C)NC(=O)[C@@H](CC(C)C)NC(=O)[C@@H](CC(C)C)NC(=O)[C@H](Cc2ccccc2)NC1=O (HELM PEPTIDE1{F.[dL].[dL].V.L}$PEPTIDE1,PEPTIDE1,1:R1-5:R2$$$V2.0)",28%,40%
CC(C)C[C@@H]1NC(=O)[C@H](Cc2ccccc2)NC(=O)[C@@H](Cc2ccccc2)N(C)C(=O)[C@H](C(C)C)NC(=O)[C@H](CCCCNC(=O)OCc2ccccc2)NC1=O (cyclo(FLK(Cbz)V[dNMeF])),38%,14%
"CC(C)C[C@@H]1C(=O)N[C@H](Cc2ccccc2)C(=O)N[C@H](CC(C)C)C(=O)N[C@H](CC(C)C)C(=O)N[C@H](C(C)C)C(=O)N1C (HELM PEPTIDE1{[dF].[dL].[dL].[dV].[CC(C)C[C@H](C(=O)[*:2])N(C)[*:1]]}$PEPTIDE1,PEPTIDE1,1:R1-5:R2$$$V2.0)",1%,4%
"CC(C)[C@@H]1NC(=O)[C@H](CC2CCCCC2)NC(=O)[C@H](CO)NC(=O)[C@H](Cc2ccccc2)NC(=O)[C@@H](Cc2ccccc2)N(C)C1=O (HELM PEPTIDE1{[Cha].V.[CN([C@H](Cc1ccccc1)C(=O)[*:2])[*:1]].F.S}$PEPTIDE1,PEPTIDE1,1:R1-5:R2$$$V2.0)",34%,20%
"CC(C)C[C@@H]1NC(=O)[C@H](Cc2ccccc2)NC(=O)[C@H](CC(C)C)NC(=O)[C@H](C(C)C)N(C)C(=O)[C@H](CC(C)C)NC1=O (HELM PEPTIDE1{F.L.L.[meV].L}$PEPTIDE1,PEPTIDE1,1:R1-5:R2$$$V2.0)",6%,23%
"CC(C)C[C@H]1NC(=O)[C@@H](Cc2ccccc2)NC(=O)[C@@H](CC(C)C)NC(=O)[C@@H](C(C)C)NC(=O)[C@@H](CC(C)C)NC1=O (HELM PEPTIDE1{[dF].[dL].[dL].[dV].[dL]}$PEPTIDE1,PEPTIDE1,1:R1-5:R2$$$V2.0)",27%,15%
"CC[C@H]1NC(=O)[C@H](CC(C)C)NC(=O)[C@H](CC(C)C)NC(=O)[C@H](Cc2ccccc2)NC(=O)[C@H](CC(C)C)NC1=O (HELM PEPTIDE1{F.L.L.[CC[C@@H](N[*:1])C(=O)[*:2]].L}$PEPTIDE1,PEPTIDE1,1:R1-5:R2$$$V2.0)",17%,20%
"CC(C)C[C@@H]1NC(=O)[C@@H](CC(C)C)NC(=O)[C@H](Cc2ccccc2)NC(=O)[C@H](CC(C)C)NC(=O)[C@@H](C(C)C)NC1=O (HELM PEPTIDE1{F.[dL].L.[dV].L}$PEPTIDE1,PEPTIDE1,1:R1-5:R2$$$V2.0)",16%,20%
CC(C)[C@@H]1NC(=O)[C@H](Cc2ccccc2)NC(=O)[C@@H](COCc2ccccc2)NC(=O)[C@H](C(C)C)NC(=O)[C@H](C(C)C)NC1=O (cyclo(FVVV[dS](Bn))),25%,30%
"CC(C)C[C@@H]1NC(=O)[C@H](CC(C)C)NC(=O)[C@@H]2Cc3ccccc3CN2C(=O)[C@H](CC(C)C)NC(=O)[C@H](C(C)C)NC1=O (HELM PEPTIDE1{L.L.V.L.[Tic]}$PEPTIDE1,PEPTIDE1,1:R1-5:R2$$$V2.0)",3%,27%
"CC[C@@H]1NC(=O)[C@H](CC(C)C)NC(=O)[C@H](CC(C)C)NC(=O)[C@H](Cc2ccccc2)NC(=O)[C@H](CC(C)C)NC1=O (HELM PEPTIDE1{[Abu].L.F.L.L}$PEPTIDE1,PEPTIDE1,1:R1-5:R2$$$V2.0)",1%,8%
"CC(C)C[C@@H]1NC(=O)[C@H](C(C)C)NC(=O)[C@H](CC(C)C)N(C)C(=O)[C@H](CC(C)C)NC(=O)[C@H](Cc2ccccc2)NC1=O (HELM PEPTIDE1{F.L.[meL].V.L}$PEPTIDE1,PEPTIDE1,1:R1-5:R2$$$V2.0)",30%,57%
"CC(C)C[C@H]1NC(=O)[C@@H](Cc2ccccc2)NC(=O)[C@@H](CC(C)C)NC(=O)[C@@H](C(C)C)N(C)C(=O)[C@@H](CC(C)C)NC1=O (HELM PEPTIDE1{[dF].[dL].[dL].[CC(C)[C@H](C(=O)[*:2])N(C)[*:1]].[dL]}$PEPTIDE1,PEPTIDE1,1:R1-5:R2$$$V2.0)",18%,31%
CC(C)[C@@H]1NC(=O)[C@H](Cc2ccccc2)NC(=O)[C@H](C(C)C)NC(=O)[C@@H](COCc2ccccc2)NC(=O)[C@H](C(C)C)NC1=O (cyclo(FVV[dS](Bn)V)),17%,14%
"CC(C)[C@@H]1NC(=O)[C@H](Cc2ccccc2)NC(=O)[C@@H](CO)NC(=O)[C@H](C(C)C)NC(=O)[C@H](C(C)C)NC1=O (HELM PEPTIDE1{F.V.V.V.[dS]}$PEPTIDE1,PEPTIDE1,1:R1-5:R2$$$V2.0)",0%,18%
